Screening data deposited in PubChem BioAssay by several laboratories.
MPTP block = inhibitors of mitochondrial permeability transition pore. isolated mouse mitochondria, Ca2+ swelling absorbance, 30 min. inhibition, % at 10 µM. actives 1.4% (n = 360,000). AID 602449;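 active = inhibition of 50% or more, scaled per plate between neutral and stimulator controls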
ADAM17 inh = inhibits human ADAM17; P78536; recombinant ADAM17, EDANS/DABCYL FRET peptide cleavage; inhibition, % at 6.95 µM; actives 0.83% (n = 370,000);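 active = inhibition above the mean of compounds lying between control limits plus 3 SD, set per campaign, cut at about 8.5% in these data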
NR3A LBD binder = NR3A (human) ligand-binding domain modulation. NR3A LBD differential scanning fluorimetry, Tm shift; 0% = protein alone, 100% = glycine-bound protein. Tm shift relative to glycine control, % at 25 µM. actives 2.5% (n = 340,000);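 active = melting temperature shift of at least 10% of the positive control shift, at one fixed dose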
ADAM10 inh = inhibitors of human ADAM10; inhibition, % at 7 µM; recombinant ADAM10, EDANS/DABCYL FRET peptide cleavage, 3 h; O14672; actives 0.62% (n = 370,000); AID 720582;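 active = inhibition above a per-campaign cutoff equal to the mean of compounds falling between control-based bounds plus 3 SD, cut at about 20% in these data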
Target sequence (O14672 214-748 limits assumed): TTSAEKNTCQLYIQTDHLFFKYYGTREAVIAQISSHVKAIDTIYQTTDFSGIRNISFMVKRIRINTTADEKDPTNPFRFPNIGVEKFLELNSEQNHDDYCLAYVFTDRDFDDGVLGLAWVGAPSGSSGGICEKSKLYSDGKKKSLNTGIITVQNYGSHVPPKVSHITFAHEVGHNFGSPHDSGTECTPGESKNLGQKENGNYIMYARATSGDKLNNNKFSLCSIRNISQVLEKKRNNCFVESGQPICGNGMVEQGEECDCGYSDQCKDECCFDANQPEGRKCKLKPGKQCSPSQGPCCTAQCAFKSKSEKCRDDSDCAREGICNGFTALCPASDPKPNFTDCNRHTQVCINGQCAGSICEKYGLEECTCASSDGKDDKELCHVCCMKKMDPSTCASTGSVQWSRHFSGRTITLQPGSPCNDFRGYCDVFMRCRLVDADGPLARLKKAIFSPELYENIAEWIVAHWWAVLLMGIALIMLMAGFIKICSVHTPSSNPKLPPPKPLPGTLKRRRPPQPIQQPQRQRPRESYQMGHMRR
MT1-MMP act inh = blocks activation of human MT1-MMP | actives 0.061% (n = 360,000) | AID 651647 | P50281 | HT1080 RFP-PRO-GFP cells, GFP/RFP ratio fluorescence, overnight; percent of plate control window, DMSO zero | GFP/RFP ratio change, % at 20 µM;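 active = GFP/RFP ratio change of at least 30% with cell ATP level not reduced by more than half and red fluorescence within 50% of control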
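Material – HT1080 RFP-PRO-GFP cells · Control set – DMSO wells and RFP-L50D-GFP cells · Incubation – overnight cell settling, then overnight compound exposure, 37 °C, 5% CO2 · Compound dosing – single-point 20 µM compound, 1% DMSO · Read-out – GFP/RFP fluorescence ratio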
SKN-1 block = C. elegans SKN-1 inhibition. C. elegans VP596 Pgst-4::GFP/RFP ratio, acrylamide-induced, 24 h. inhibition, % at 21.8 µM. actives 0.49% (n = 360,000). AID 624304;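 active = interference check ratio from 0.5 to 1.5 plus GFP to RFP signal ratio inhibition reaching or exceeding a fixed threshold, cut at about 30% in these data, passing the limit was not always enough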
Numbers stand for hits. An excerpt weighted towards active compounds, which were near 4.7% of everything screened.

What do the screens show for `C[C@H](O)[C@@H]1C(=O)N2CCc3ccc(-c4ccccc4)cc3[C@@H]2C[C@@H]1N(C)C(=O)c1ccco1`?
MPTP block: inactive; ADAM17 inh: inactive; ADAM10 inh: inactive; MT1-MMP act inh: inactive; SKN-1 block: inactive

What do the screens show for `O=C(Nc1ccc(S(=O)(=O)N2CCCC2)cc1)c1ccc(Cl)nc1`?
MPTP block: inactive; ADAM17 inh: inactive; NR3A LBD binder: inactive; ADAM10 inh: inactive; MT1-MMP act inh: inactive; SKN-1 block: inactive

What do the screens show for `c1ccc(-c2noc(-c3cccc4ccccc34)n2)cc1`?
MPTP block: inactive; ADAM17 inh: inactive; NR3A LBD binder: inactive; ADAM10 inh: inactive; MT1-MMP act inh: inactive; SKN-1 block: 37

Results for CC(=O)Nc1ccc(S(=O)(=O)N2CN(c3ccc(C)cc3)c3nc4ccccc4nc32)cc1 ?
MPTP block: inactive; ADAM17 inh: inactive; NR3A LBD binder: 16; ADAM10 inh: inactive; MT1-MMP act inh: inactive; SKN-1 block: inactive

How did CCOC(=O)Cc1ccc(Nc2nc(NC)nc3ccsc23)cc1 do in these assays?
MPTP block: inactive; ADAM17 inh: inactive; ADAM10 inh: inactive; MT1-MMP act inh: inactive; SKN-1 block: inactive

What do the screens show for `O=C(NCCc1c[nH]c2ccccc12)Nc1ccccc1`?
MPTP block: inactive; ADAM17 inh: inactive; NR3A LBD binder: 16.2; ADAM10 inh: inactive; MT1-MMP act inh: inactive; SKN-1 block: inactive

How did CC(=O)C1CCN(Cc2ccccc2)CC1 do in these assays?
MPTP block: inactive; ADAM17 inh: inactive; NR3A LBD binder: inactive; ADAM10 inh: inactive; MT1-MMP act inh: inactive; SKN-1 block: inactive

How did CCn1cc(S(=O)(=O)Nc2ccc(C)c(Cl)c2)cn1 do in these assays?
MPTP block: inactive; ADAM17 inh: inactive; NR3A LBD binder: inactive; ADAM10 inh: inactive; MT1-MMP act inh: inactive; SKN-1 block: inactive

Results for COc1ccccc1C1NC(=O)CS1 (stereo not drawn) ?
MPTP block: inactive; ADAM17 inh: inactive; NR3A LBD binder: 14.0; ADAM10 inh: inactive; MT1-MMP act inh: inactive; SKN-1 block: inactive

Results for CC(=O)c1cccc(NC(=O)Nc2ccc3c(c2)OCO3)c1 ?
MPTP block: inactive; ADAM17 inh: inactive; NR3A LBD binder: 13; ADAM10 inh: inactive; MT1-MMP act inh: inactive; SKN-1 block: inactive

What do the screens show for `C#CCOCCOCCOCCNc1nc(N2CCN(C(=O)CCCCCCCCCCNC(=O)[C@H](CCCCN)n3cc(CCO)nn3)CC2)nc(N2CCN(C(=O)CCCCCCCCCCNC(=O)[C@H](CCCCN)n3cc(C[C@@H](C)CC)nn3)CC2)n1`?
NR3A LBD binder: 20

Results for CC1C(=O)N(Cc2cn(CCC3OCCCO3)nn2)CCS(=O)(=O)N1Cc1ccc(-c2ccccc2)cc1 (stereo not drawn) ?
MPTP block: inactive; ADAM17 inh: inactive; ADAM10 inh: inactive; MT1-MMP act inh: inactive; SKN-1 block: inactive

How did CC1CCN(CC(=O)Nc2ccc(S(=O)(=O)N3CCC(C)CC3)cc2)CC1 do in these assays?
MPTP block: inactive; ADAM17 inh: inactive; NR3A LBD binder: inactive; ADAM10 inh: inactive; MT1-MMP act inh: inactive; SKN-1 block: inactive

Results for COc1ccccc1CC(=O)Nc1ccccc1C(=O)O ?
MPTP block: inactive; ADAM17 inh: inactive; NR3A LBD binder: inactive; ADAM10 inh: inactive; MT1-MMP act inh: inactive; SKN-1 block: inactive

How did C=C(C)C1CC=C(C)C(=NNC(=O)c2ccncc2)C1 (stereo not drawn) do in these assays?
MPTP block: inactive; ADAM17 inh: inactive; NR3A LBD binder: 11.2; ADAM10 inh: inactive; MT1-MMP act inh: inactive; SKN-1 block: inactive

What do the screens show for `C=CCOc1nc2c(c(=O)n(C)c(=O)n2C)n1C`?
MPTP block: inactive; ADAM17 inh: inactive; NR3A LBD binder: inactive; ADAM10 inh: inactive; MT1-MMP act inh: inactive; SKN-1 block: inactive

How did CC(=O)Nc1cccc(/C(C)=N/NC(=S)NC(C)C)c1 do in these assays?
MPTP block: inactive; ADAM17 inh: inactive; NR3A LBD binder: inactive; ADAM10 inh: inactive; MT1-MMP act inh: inactive; SKN-1 block: inactive

Results for CC(=O)Nc1ccc(C(=O)NN2C(=O)c3ccccc3C2=O)cc1 ?
MPTP block: inactive; ADAM17 inh: inactive; NR3A LBD binder: inactive; ADAM10 inh: inactive; MT1-MMP act inh: inactive; SKN-1 block: inactive

Results for O=C1/C(=C\c2ccc(O)c(O)c2)C(c2ccccc2)=NN1c1ccccc1 ?
MPTP block: inactive; ADAM17 inh: inactive; NR3A LBD binder: 12; ADAM10 inh: inactive; MT1-MMP act inh: inactive; SKN-1 block: inactive

Results for Cc1cc(N/N=C/c2ccccc2O)nc(-c2ccccc2O)n1 ?
MPTP block: inactive; ADAM17 inh: inactive; NR3A LBD binder: 25; ADAM10 inh: inactive; MT1-MMP act inh: inactive; SKN-1 block: inactive

Results for C=CCn1c(=NC(=O)c2cc(-c3cccs3)nc3ccccc23)sc2cc(S(N)(=O)=O)ccc21 ?
MPTP block: inactive; ADAM17 inh: inactive; NR3A LBD binder: 27.6; ADAM10 inh: inactive; MT1-MMP act inh: inactive; SKN-1 block: inactive

Results for O=C(CCS(=O)(=O)c1ccccc1)Nc1nc(-c2ccc(F)cc2)cs1 ?
MPTP block: inactive; ADAM17 inh: inactive; NR3A LBD binder: inactive; ADAM10 inh: inactive; MT1-MMP act inh: inactive; SKN-1 block: inactive

Results for Cc1cc(C(=O)COc2nncc3ccccc23)c(C)n1C ?
MPTP block: inactive; ADAM17 inh: inactive; NR3A LBD binder: inactive; ADAM10 inh: inactive; MT1-MMP act inh: inactive; SKN-1 block: inactive

How did COc1cc(C(c2c(C)[nH][nH]c2=O)c2c(C)[nH][nH]c2=O)ccc1OC(=O)c1cccc([N+](=O)[O-])c1 do in these assays?
MPTP block: inactive; ADAM17 inh: inactive; NR3A LBD binder: inactive; ADAM10 inh: inactive; MT1-MMP act inh: inactive; SKN-1 block: inactive

Results for O=C(/C=C/Nc1ccc(F)cc1F)c1ccco1 ?
MPTP block: inactive; ADAM17 inh: inactive; NR3A LBD binder: inactive; ADAM10 inh: inactive; MT1-MMP act inh: inactive; SKN-1 block: 45.1

Results for C(=C1c2ccccc2-c2ccccc21)c1ccncc1 ?
MPTP block: inactive; ADAM17 inh: inactive; NR3A LBD binder: inactive; ADAM10 inh: inactive; MT1-MMP act inh: inactive; SKN-1 block: 40.1

Results for Cc1ccc(-c2nnn(CC(=O)Nc3ccc(S(=O)(=O)N4CCC(C)CC4)cc3)n2)cc1 ?
MPTP block: inactive; ADAM17 inh: inactive; NR3A LBD binder: 55; ADAM10 inh: inactive; MT1-MMP act inh: inactive; SKN-1 block: inactive

What do the screens show for `COc1ccc(-c2cc3ccccc3n2CC(O)CN2CCCCC2)cc1` (stereo not drawn)?
MPTP block: inactive; ADAM17 inh: inactive; NR3A LBD binder: inactive; ADAM10 inh: inactive; MT1-MMP act inh: inactive; SKN-1 block: inactive

How did COc1ccc2nc(SCC(=O)Nc3ccccc3)[nH]c2c1 do in these assays?
MPTP block: inactive; ADAM17 inh: inactive; NR3A LBD binder: 17; ADAM10 inh: inactive; MT1-MMP act inh: inactive; SKN-1 block: inactive

What do the screens show for `COCCn1c(SCC(=O)c2c(N)n(C3CC3)c(=O)[nH]c2=O)nnc1-c1cccc(C)c1`?
MPTP block: inactive; ADAM17 inh: inactive; NR3A LBD binder: inactive; ADAM10 inh: inactive; MT1-MMP act inh: inactive; SKN-1 block: inactive
